The values that follow come from ChEMBL document CHEMBL1122925 (J Med Chem, 1985).

Usually inhibition stands for the share of the control response that was lost under treatment. Lower therefore signals little suppression. As usually defined, the IC50 is the concentration that gives 50% inhibition.

The structures appear in SMILES notation. Where “and” joins values, the source holds several entries; their conditions need not be identical. Equal values may be shown once.

The test system of test [1] is Thymidine kinase (Human herpesvirus 1). Nature of the test: Ability (300 uM) to compete with 150 uM of [14C]ACV for binding sites on viral enzyme (HSV-1 TK). Conditions: Human alphaherpesvirus 1.
The test system of test [2] is Vero. Nature of the test: The concentration required to inhibit the growth of viral plaques by 50% of control in plaque reduction assay. The test is classed as functional, cell-based. Conditions: Chlorocebus sabaeus. Put shortly: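 HSV-1 plaque-reduction assay, H29 strain for most values and Mac strain for some. IC50 is the concentration that inhibits viral plaque growth by 50% relative to controls.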
(In a plaque reduction assay, fewer plaques than in the control indicate reduced infectivity or spread.)

For test [3], the system named is Vero. Nature of the test: Zone of inhibition of plaque formation in vero cells inoculated with HSV-1 virus along with disks containing 50 ug of compound; 11-50 mm zone of inhibition. The test is classed as functional, Chlorocebus sabaeus. The procedure, abridged: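 HSV-1 plaque-inhibition test in Vero cells, H29 strain for most values and Mac strain for some. Disks carry 50 μg of test compound. The read-out is the diameter of the zone without plaque formation, and a zone of 11–50 mm is scored (+).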

Test [4] deals with Thymidine kinase (Human herpesvirus 1). Nature of the test: Relative substrate velocity was evaluated against Mac strain by using HSV-1 TK assay. Conditions: Human alphaherpesvirus 1.
Test [5] shares this test system. Nature of the test: Ability (300 uM) to compete with 150 uM of [14C]ACV for binding sites on viral enzyme, Mac strain (HSV-1 TK). Conditions: Human alphaherpesvirus 1.
Test [6] has the same test system. Nature of the test: Relative substrate velocity was evaluated against H29 strain by using HSV-1 TK assay. Conditions: Human alphaherpesvirus 1.
Test [7] has the same test system. Nature of the test: Ability (300 uM) to compete with 150 uM of [14C]ACV for binding sites on H29 strain viral enzyme (HSV-1 TK). Conditions: Human alphaherpesvirus 1.
Test [8] has the same test system. Nature of the test: Relative substrate velocity was evaluated by using HSV-1 TK assay. Conditions: Human alphaherpesvirus 1.
Test [9] addresses T1, Thymidine kinase (Human alphaherpesvirus 1) (UniProt Q9QNF7).
T1 sequence (whole entry): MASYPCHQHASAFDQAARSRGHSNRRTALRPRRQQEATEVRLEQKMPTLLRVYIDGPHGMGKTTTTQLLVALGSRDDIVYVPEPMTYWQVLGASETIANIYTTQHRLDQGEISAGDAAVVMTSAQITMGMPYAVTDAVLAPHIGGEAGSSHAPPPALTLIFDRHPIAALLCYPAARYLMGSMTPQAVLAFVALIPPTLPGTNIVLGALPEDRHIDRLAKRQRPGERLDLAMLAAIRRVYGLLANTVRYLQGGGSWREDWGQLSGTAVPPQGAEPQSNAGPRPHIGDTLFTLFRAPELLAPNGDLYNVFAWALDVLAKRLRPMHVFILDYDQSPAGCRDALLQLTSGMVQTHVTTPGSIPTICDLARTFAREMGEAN
Nature of the test: Relative substrate velocity was evaluated by using HSV-1 TK assay.

`Nc1nc2c(cnn2COCCO)c(=O)[nH]1`: in [1], the inhibition is 0%.

Regarding `Nc1nc(O)c2nnn(COCCO)c2n1`, the IC50 in the test on Vero [2] was determined as 129 µM. The Zone of inhibition in the test on Vero [3] came to 11. For the same compound, the Relative substrate velocity in test [4] is 5% and 9%; in test [6], 9%. Besides, the inhibition in test [5] was determined as 23%; in test [7], 27%.

For the compound `Nc1nc(=O)ccn1COCCO`, the Relative substrate velocity in [8] was below 3%. Moreover, the inhibition in test [5] stood at 7%; in test [1], 0%.

In turn, `Nc1nc(O)c2cc3ncn(COCCO)c3cc2n1` yielded an inhibition in test [1] of 24%. This compound gave a Relative substrate velocity in [9] below 3%.

In the test with Vero [2], `NC(=O)c1ncn(COCCO)n1` came in with an IC50 above 200 µM. This compound returned an inhibition in [1] of 0%.

Compound `Nc1nc2c(ncn2COCCO)c(=O)[nH]1` [ACYCLOVIR] had an IC50 in the test on Vero [2] of 0.1 µM.

For `Nc1nc(O)c2ccn(COCCO)c2n1`, the Relative substrate velocity in test [8] amounted to 3%. In addition, the inhibition in test [5] worked out at 6%.

In [1], `NC(=O)c1ncn(COCCO)c1N` displayed an inhibition of 1%.
